# Compound activity as filed in PubChem.
# WT yeast gro inh: growth inhibition of WT strain, primary screen, mitochondrial fusion inhibitor project, WT and mutant strains, chemical genetic; AID 1362, 2008; inhibition, % at 10 µM; mitochondrial fusion phenotypic screen; hit rate 2.1% among 190,000; in the data active means inhibition above about 58%; tested in S. cerevisiae
# Lmaj promast: Leishmania major promastigote growth inhibition, primary screen. inhibition, % at 10 µM. hit rate 9% among 200,000. AID 1063, 2008. Leishmania major promastigotes, resazurin fluorescence viability; in the data active means inhibition above about 50%;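 further: promastigotes grown with compound for 44 hours at 28 °C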
# Cl transport mod: KCC2 cotransporter modulators, thallium flux, primary screen, cell-based, HEK293 KCC2, FluoZin-2 fluorescence, MLSMR; hit rate 2.2% among 190,000; Solute carrier family 12 member 5 (Homo sapiens), Q9H2X9; AID 1456, 2008; KCC2 cells, thallium flux FluoZin-2 fluorescence; B-score of Tl+ flux slope (higher = more flux/activation; lower = inhibition) at 10 µM;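 active means thallium flux slope and its plate-corrected score both differing from the plate sample mean at a set confidence after two filtering rounds, in either direction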;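 further: slope of fluorescence scaled to starting intensity during 10 to 20 s after thallium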
# Target sequence (Q9H2X9 whole entry, looked up): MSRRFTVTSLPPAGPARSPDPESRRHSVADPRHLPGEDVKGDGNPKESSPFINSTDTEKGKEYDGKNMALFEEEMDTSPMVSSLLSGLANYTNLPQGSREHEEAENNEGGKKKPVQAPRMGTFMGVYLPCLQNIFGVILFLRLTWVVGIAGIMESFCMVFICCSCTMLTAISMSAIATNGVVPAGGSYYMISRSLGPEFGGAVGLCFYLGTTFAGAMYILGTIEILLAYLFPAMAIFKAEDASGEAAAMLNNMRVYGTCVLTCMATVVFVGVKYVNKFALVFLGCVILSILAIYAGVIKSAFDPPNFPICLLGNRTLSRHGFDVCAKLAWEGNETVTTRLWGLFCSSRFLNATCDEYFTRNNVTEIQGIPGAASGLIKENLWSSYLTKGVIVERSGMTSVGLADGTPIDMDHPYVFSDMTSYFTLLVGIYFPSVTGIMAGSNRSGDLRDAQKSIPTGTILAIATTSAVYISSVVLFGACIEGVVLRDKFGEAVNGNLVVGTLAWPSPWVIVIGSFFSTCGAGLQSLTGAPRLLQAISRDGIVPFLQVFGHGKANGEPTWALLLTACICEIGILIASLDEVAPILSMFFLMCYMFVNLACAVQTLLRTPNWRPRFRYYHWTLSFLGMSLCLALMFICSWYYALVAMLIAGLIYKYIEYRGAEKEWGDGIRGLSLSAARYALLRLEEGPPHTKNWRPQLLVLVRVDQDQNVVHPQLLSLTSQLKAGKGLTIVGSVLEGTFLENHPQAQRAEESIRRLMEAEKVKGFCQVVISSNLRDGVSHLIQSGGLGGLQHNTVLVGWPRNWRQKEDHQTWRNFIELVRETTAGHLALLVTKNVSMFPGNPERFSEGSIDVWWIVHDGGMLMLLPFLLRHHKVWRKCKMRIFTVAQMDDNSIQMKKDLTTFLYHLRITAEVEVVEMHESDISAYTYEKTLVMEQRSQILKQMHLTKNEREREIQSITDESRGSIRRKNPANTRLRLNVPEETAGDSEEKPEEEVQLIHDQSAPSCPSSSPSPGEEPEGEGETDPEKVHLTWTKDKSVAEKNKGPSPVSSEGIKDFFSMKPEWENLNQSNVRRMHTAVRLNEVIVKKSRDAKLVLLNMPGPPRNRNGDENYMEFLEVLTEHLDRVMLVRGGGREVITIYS
# Diaphorase act: compounds boosting diaphorase resazurin reduction – biochemical, uHTS, resorufin fluorescence, counter-screen for diaphorase-coupled primary assays, primary screen | activation factor at 20 µM | Diaphorase/resazurin coupled assay, 16 min; active compounds read high; 1 = vehicle wells, 0 = NADH-free wells | hit rate 0.005% among 190,000;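 active means diaphorase activity raised at least twofold by the compound at 20 µM; inactive means activation factor below 2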
#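 Test system: Clostridium kluyveri diaphorase, purified enzyme; input: enzyme 0.07 U/mL final; buffer or medium: 50 mM HEPES pH 7.4 with 4.542 mM MgCl2, 0.005% Tween 20; also added: 0.114 mM NADH and 0.1 mM resazurin, final amounts; schedule: 16 min enzyme reaction, ambient temperature; technique: fluorescence of resorufin, 544 nm excitation, 590 nm emission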
# Diaph inh CS: diaphorase inhibitors and chemical oxidizers, primary screen, counter-screen for diaphorase-coupled primary assays, biochemical, uHTS, resorufin fluorescence. diaphorase resazurin-to-resorufin fluorescence, NADH, 16 min; bacterial (C. kluyveri) enzyme, not human. inhibition, % at 20 µM. hit rate 0.69% among 190,000. AID 1217, 2008;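 active means primary screen inhibition at 20 µM above a set limit, cut at about 50% in these data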;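 further: plate controls were DMSO with full reaction for no effect and wells lacking NADH for full effect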
#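 Benchmarks: positive control wells lacking NADH, neutral wells with DMSO only. System: bacterial diaphorase enzyme (C. kluyveri). Input: 0.14 U/mL diaphorase, enzyme working solution. Detection: resorufin fluorescence, excitation 544 nm, emission 590 nm. Times: 16-min room-temperature incubation before reading.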
# ROMK mod: ROMK potassium channel modulators, primary screen, cell-based, thallium flux, MLSMR library; ATP-sensitive inward rectifier potassium channel 1 (Homo sapiens), P48048; Tet-inducible ROMK, thallium flux fluorescence; actives lie on both sides; B-score at 10 µM; hit rate 2% among 130,000;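 active means signal ratio slope over the read window, or its plate-corrected B-score, at least 3 SD from the plate mean, either direction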;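 further: B-score of the F/F0 ratio slope over 7 to 12 s after thallium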
# KCC2 secondary: KCC2 modulators in sodium-free buffer, confirmation, cell-based, HEK293 KCC2, thallium flux, secondary assay; shares compounds with Cl transport mod; FluoZin2 fluorescence; active compounds read high; normalised thallium flux (F/F0 slope) at 10 µM; hit rate 15% among 3,700;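 active means thallium flux slope above the same plate's solvent-only control mean plus 3 SD; inconclusive means the two replicate wells disagree; inactive means no significant difference from solvent-only control wells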
# KCC2 bumet counter: thallium flux persisting under bumetanide in KCC2 cells, confirmation, counter-screen for KCC2 modulator project, cell-based, HEK293 KCC2, FluoZin2, secondary assay 3. HEK293-KCC2 + bumetanide/ouabain; active compounds read high. AID 1714, 2009. hit rate 49% among 3,700. shares compounds with Cl transport mod. normalized thallium flux at 10 µM;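 active means thallium entry rate above the same plate's blocked-transporter control wells by more than 3 SD; inconclusive means the two repeat wells disagree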;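 further: raw slope of fluorescence over initial fluorescence between 10 and 20 s after thallium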
# KCC2 sec2: KCC2 modulators without ouabain present, confirmation, cell-based, HEK293 KCC2, thallium flux, FluoZin2, secondary assay 2; shares compounds with Cl transport mod; thallium flux FluoZin2 fluorescence; actives lie on both sides; F/F0 rise rate, 10–20 s post-thallium; normalized thallium flux at 10 µM; hit rate 23% among 3,700;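 active means thallium flux slope more than 3 SD above or below the plate's solvent-only control mean, mostly below; inconclusive means the two repeat wells disagreed; inactive means no significant shift from solvent-only controls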;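 further: raw slope with 0.1% DMSO as baseline and bumetanide as block control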
# HEK counter1: thallium flux modulation in parental HEK cells, confirmation, counter-screen for KCC2 modulator project, cell-based, counterscreen 1 | HEK293 parental cells, thallium flux FluoZin2, ouabain; baseline-ratio fluorescence slope, 10–20 s after thallium | hit rate 46% among 3,700 | thallium flux rate (normalised fluorescence) at 10 µM | shares compounds with Cl transport mod;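 active means thallium flux rate significantly above the same plate's solvent-only control wells, beyond their mean plus 3 SD; inconclusive means the two replicate wells gave conflicting results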
# KCC2 retest ouab: KCC2 inhibitors and activators, ouabain retest, confirmation, HEK-KCC2 cells | AID 1717, 2009 | hit rate 48% among 3,700 | raw Tl+ flux slope (below DMSO = inhibition, above = activation) at 10 µM | shares compounds with Cl transport mod | HEK293-KCC2, thallium flux FluoZin2 fluorescence; bidirectional: low = inhibitor, high = activator;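 active means thallium flux slope beyond 3 SD from same-plate DMSO control mean in most replicates, usually higher, sometimes lower; inconclusive means repeat tests gave conflicting results; inactive means no significant difference from controls in most replicates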;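 further: slope of initial-normalized fluorescence between seconds 10 and 20 after thallium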
# HEK293 Tl flux2: native HEK Tl+ uptake effects, second counter-screen – HEK cells, counterscreen 2, counter-screen for KCC2 modulator project, confirmation | HEK293 parental, thallium flux FluoZin-2 fluorescence slope | hit rate 33% among 3,700 | thallium flux slope at 10 µM | shares compounds with Cl transport mod;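 active means thallium flux slope above the same plate's solvent-control mean plus 3 SD in both duplicate wells; inconclusive means duplicate wells that disagreed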;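 further: run without ouabain in cells lacking the KCC2 cotransporter; slope of fluorescence scaled to its starting value between 10 and 20 s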
# * = called active by the depositor; ? = inconclusive; · = no result given. Only some compounds are listed: those with a hit (about 12% of all), similar ones and a draw of the others.
SMILES,WT yeast gro inh,Lmaj promast,Cl transport mod,Diaphorase act,Diaph inh CS,ROMK mod,KCC2 secondary,KCC2 bumet counter,KCC2 sec2,HEK counter1,KCC2 retest ouab,HEK293 Tl flux2
C=CCn1c(-c2cccc(Cl)c2)n[nH]c1=S,-1,-7,0.035,0.8,25,·,·,·,·,·,·,·
CSc1ccccc1NC(=O)c1cnccn1,-9,-4,3.4*,0.9,6,·,0.0072,0.0048,0.033,0.0071,0.02,0.0099
N#Cc1c(NC(=S)NC(=O)Cc2cccs2)sc2c1CCCCC2,45,4,7.4*,0.8,17,-0.0074,0.0086,0.02*,0.028,0.0093*,?,0.0099
Cc1cc(Br)ccc1SCC(=O)OCC(=O)NCc1ccco1,·,·,-0.63,·,·,·,·,·,·,·,·,·
CN(Cc1ccccc1)C(=O)CSc1nc2ccccc2c(=O)n1Cc1ccco1,24,45,-3.5*,0.7,33,·,0.0072,0.0031*,0.026*,0.0058*,0.015*,?
CCCCC(=O)NC(NC(=S)N1CCCCCC1)C(Cl)(Cl)Cl (centres undefined),-2,7,0.47,0.9,15,·,·,·,·,·,·,·
COc1cc2cccc(OC)c(=O)c2c(O)c1OC,-16,4,-1.4,0.9,14,0.28,·,·,·,·,·,·
COc1ccc(NS(=O)(=O)c2cccc(Cl)c2Cl)cc1S(=O)(=O)N1CCCCC1,-2,2,-0.031,0.8,20,·,·,·,·,·,·,·
CC1=NN(C(=O)c2ccc(Br)cc2)C(O)(C(F)(F)OC(F)(F)F)C1 (centres undefined),-5,-2,6.1*,0.9,8,-0.052,0.0094,0.0099*,0.031,0.0088*,0.029*,?
O=C(N/N=C/c1ccccc1C(=O)O)c1ccccc1Br,20,-1,0.41,0.9,14,0.037,·,·,·,·,·,·
CCCS(=O)(=O)NCc1ccc2c(c1)cc(C)n2C,7,-6,0.23,0.9,9,-0.61,·,·,·,·,·,·
CCOC(=O)Cc1nnc(NC(=O)C(CC)Sc2nnc3c4ccccc4n(C)c3n2)s1 (centres undefined),-17,-10,0.39,0.8,20,·,·,·,·,·,·,·
O=c1cc(-c2c(F)c(F)c(F)c(F)c2F)oc2c(F)c(F)c(F)c(F)c12,50,58*,-2.7*,0.8,16,·,0.0068,?,0.031,0.0078,0.02,0.011
